# FXN GAA850 act: frataxin GAA850 promoter activation. activation, % at 6 µM. HEK293 lucGAA850 FXN promoter luciferase reporter, 24 h; percent of 10 µM SAHA response. hit rate 0.56% among 360,000;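 active means activation above the average of all compounds screened plus 3 SD, cutoff fixed separately per campaign, cut at about 7.5% in these data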
# m5-HT2A agonist: mouse HTR2A agonism via beta-arrestin recruitment; P35363; hit rate 0.66% among 360,000; CHO-K1 mHTR2A beta-arrestin complementation, luminescence; percent of 30 µM serotonin response; activation, % at 7.6 µM;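 active means activation above a run cutoff, the mean activation of all tested compounds plus 3 SD, cut at about 14% in these data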
# Target sequence (P35363 whole entry, looked up): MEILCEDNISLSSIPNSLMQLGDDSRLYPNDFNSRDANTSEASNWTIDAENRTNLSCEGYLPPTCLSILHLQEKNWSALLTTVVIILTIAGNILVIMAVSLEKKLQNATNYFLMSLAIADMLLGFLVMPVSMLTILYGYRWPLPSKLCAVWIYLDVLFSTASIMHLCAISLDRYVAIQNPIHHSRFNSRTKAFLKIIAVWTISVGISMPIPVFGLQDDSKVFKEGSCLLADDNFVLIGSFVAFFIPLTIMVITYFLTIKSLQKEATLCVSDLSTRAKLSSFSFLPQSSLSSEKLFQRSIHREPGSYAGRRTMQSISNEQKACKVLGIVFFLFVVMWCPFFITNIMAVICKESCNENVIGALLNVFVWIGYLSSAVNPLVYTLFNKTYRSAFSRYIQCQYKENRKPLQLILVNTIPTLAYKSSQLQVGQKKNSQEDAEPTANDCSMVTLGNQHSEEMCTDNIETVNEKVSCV
# MC4R ag barr: agonists of human melanocortin 4 receptor (MC4R) beta-arrestin; P32245; U2OS MC4R beta-arrestin complementation, luminescence; percent of melanotan II response, DMSO zero; activation, % at 8.9 µM; hit rate 0.98% among 360,000;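 active means activation above a per-plate cutoff, the mean activation of sample wells on that plate plus 3 SD, cut at about 8% in these data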
# MC4R antag cAMP: human MC4R antagonism in cAMP assay. MC4R-expressing cells, MTII-stimulated cAMP, LANCE TR-FRET. inhibition, % at 6.5 µM. hit rate 0.48% among 360,000. P32245. AID 540295;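 active means inhibition above its plate's cutoff, the mean of tested wells on that plate plus 3 SD, cut at about 29% in these data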
#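 material = U2OS cells stably expressing human melanocortin 4 receptor (MC4R) | also added = Melanotan II challenge | dosing = single nominal compound dose of 6.5 µM | detection = TR-FRET with Eu-cAMP and labeled anti-cAMP, 671 nm | replication = singlicate | timing = compound 30 min, challenge 1 h, detection 1 h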
# AHR activator: human AHR activation; P35869; AHR-responsive luciferase reporter cells, luminescence; activation, % at 5 µM; hit rate 2.5% among 320,000; AID 2796; in the data active means activation above about 47%
# MC4R barr conf: human MC4R beta-arrestin agonism confirmation; U2OS MC4R beta-arrestin recruitment, luminescence; scaled DMSO 0%, Melanotan II 100%; hit rate 31% among 2,400; shares compounds with MC4R ag barr; activation, % at 8.9 µM;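 active means mean activation across replicates above the hit cutoff set in the earlier primary screen, cut at about 8% in these data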
# MOR-DOR barr ag: OPRM1-OPRD1 heterodimer agonism counter-screen; shares compounds with MC4R ag barr; U2OS PathHunter beta-arrestin, beta-gal luminescence; percent of deltorphin B response, DMSO zero; activation, % at 9.2 µM; hit rate 5.8% among 2,400; AID 602194;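 active means mean activation across replicates exceeds the hit threshold derived in the earlier primary screen, cut at about 18% in these data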
# Numbers stand for hits; – = inactive; · = not tested or not shown. An excerpt weighted towards active compounds, which were near 4.7% of everything screened.
SMILES,FXN GAA850 act,m5-HT2A agonist,MC4R ag barr,MC4R antag cAMP,AHR activator,MC4R barr conf,MOR-DOR barr ag
Cc1ccccc1CNc1ccc(C(CC(N)=O)NC(=O)c2ccc(Br)cc2)cc1[N+](=O)[O-] (stereo not given),–,–,16,–,–,–,–
CCOC(=O)Cc1csc(N/N=C/c2cccc([N+](=O)[O-])c2)n1,–,–,14,–,–,–,–
O=C(CNCCC1=CCCCC1)Nc1ccc(N2CCCCCC2)cc1,–,–,13,–,–,9.4,–
Cc1cccc2cc(C#N)c(NCc3ccccc3)nc12,–,–,–,–,–,·,·
CCOC(=O)c1c(C)[nH]c(C(=O)Cn2nnc(-c3ccc(Cl)cc3)n2)c1C,–,–,18,–,–,11,–
COc1ccccc1C(=O)NC(=S)Nc1ccc(NC(=O)c2cccs2)cc1,–,–,27,–,–,–,–
COc1cc(/C=C/C(=O)OCC(=O)NCCc2ccc(F)cc2)ccc1OC(F)F,–,–,10,–,–,–,–
CCn1cc([N+](=O)[O-])c(C(=O)N2N=C(c3ccc4ccccc4c3)CC2c2cc(Br)ccc2O)n1 (stereo not given),–,–,15.9,–,–,9.0,–
Cc1ccc(NC(=O)C2CCN(S(=O)(=O)c3ccc4c(c3)NC(=O)C(C)S4)CC2)cc1Cl (stereo not given),–,–,–,–,–,·,·
CC1(C)Oc2ccc(NC(=O)C3COc4ccccc4O3)cc2O1 (stereo not given),–,–,–,–,–,·,·
Cc1cc2oc(C(=O)Nc3ccc(S(=O)(=O)Nc4nccs4)cc3)cc(=O)c2cc1Cl,–,–,9.7,–,–,–,–
CC[C@]1(C(=O)OC)[C@H]2C(=O)N(C)C(=O)[C@H]2[C@H]2CN=C(SC)N21,–,–,–,–,·,·,·
COc1ccc(NC(=S)NNC(=O)COc2ccc(Cl)cc2Cl)cc1,–,–,–,–,–,·,·
Cc1sc2nc(SCC(=O)NCc3ccco3)n(CCc3ccccc3)c(=O)c2c1C,–,–,48,–,–,–,38
CN(Cc1cn(Cc2ccc(F)cc2)nn1)C1CN(Cc2cn(Cc3ccc(F)cc3)nn2)S(=O)(=O)C1 (stereo not given),·,–,·,·,·,·,·
Cc1cccc(C)c1OCC(=O)Nc1ncn[nH]1,–,–,–,–,–,·,·
CCOc1ccc(C(=O)NC(=S)Nc2cccnc2)cc1[N+](=O)[O-],–,–,–,–,–,·,·
CCCCN(C)C(=O)c1ccc(Nc2nc(C(N)Cc3ccc(C(F)(F)F)cc3)cs2)nc1 (stereo not given),–,–,30,–,·,23,35
COC(=O)c1ccc2c(=O)[nH]c(CSc3nc(-c4ccc(F)cc4)cs3)nc2c1,–,–,10,–,–,–,–
COc1ccc(-c2ccc(/C=C3/C(=N)N4C(C)=CSC4=NC3=O)o2)c([N+](=O)[O-])c1,–,–,61,–,–,–,–
COc1ccc(/C=N\NS(=O)(=O)c2ccc(Cl)cc2)cc1COc1ccccc1[N+](=O)[O-],–,–,18,–,–,10,–
O=C(COc1ccc2ccccc2c1)Nc1ccc2c3c(cccc13)CC2,–,–,34,–,–,–,–
O=C(O)c1cccc(S(=O)(=O)Nc2ccc(N3CCCCC3)cc2)c1,–,–,–,–,–,·,·
CCc1ccc(C(O)c2ncc(-c3ccc4ccccc4c3)[nH]2)cc1 (stereo not given),–,–,17.3,–,·,–,–
CCCCn1c(N)c(N(CCC(C)C)C(=O)CN2C(=O)C3CCCCC3C2=O)c(=O)[nH]c1=O (stereo not given),–,–,–,–,–,·,·
SMILES,FXN GAA850 act,m5-HT2A agonist,MC4R ag barr,MC4R antag cAMP,AHR activator,MC4R barr conf,MOR-DOR barr ag
O=C1Cc2ccccc2C(=O)N1Cc1cccc(Cl)c1,–,–,–,–,·,·,·
O=C(CSc1cc(Cl)ccc1Cl)NC1CCCc2ccccc21 (stereo not given),–,–,12.8,–,–,–,–
COc1ccc(C[C@H]2CN3C(=NC[C@H]3Cc3ccccc3)N2CCNC(=O)c2ccc(C)c(Br)c2)cc1,–,–,16.0,–,–,22.2,26.9
NC(Cc1ccc(F)cc1)c1csc(Nc2ccc(C(=O)c3ccccc3)cc2)n1 (stereo not given),–,–,13,–,·,19,24
C=CC[C@@H](CC(=O)N[C@@H](CO)Cc1ccccc1)C(=O)N[C@@H](COC(=O)[C@H](CC=C)CC(=O)OC(C)(C)C)Cc1c[nH]c2ccccc12,–,–,–,–,–,·,·
CSc1ccc(CN2CCC(C)(Oc3ccc(F)cc3)C2)cc1 (stereo not given),–,–,–,–,·,·,·
O=C1NC[C@@H](CCCCN2CCN(CCc3ccc(O)cc3)C(=O)C2=O)N(Cc2ccccc2)C1=O,·,–,·,·,·,·,·
C[C@H](CO)N1C[C@H](C)[C@@H](CN(C)S(C)(=O)=O)Oc2ccc(NC(=O)c3ccncc3)cc2C1=O,–,–,–,–,–,·,·
COc1ccc(C(=O)NC(C)c2ccc(-n3ccnc3)cc2)cc1[N+](=O)[O-] (stereo not given),–,–,–,–,–,·,·
FC(F)(F)c1cc(-c2cccs2)nc2cc(-c3cccs3)nn12,–,–,25,–,–,–,–
COc1ccc2c(c1)CC(N1CCN(C)CC1)c1cc(OC)ccc1S2 (stereo not given),–,–,–,–,–,·,·
COc1ccc(/C=N/NC(=O)c2nc(-c3ccccc3)cc(-c3ccccc3)n2)cc1OC,–,–,19,–,–,–,–
COc1cc(CN2CCN(c3cccc(C)c3C)CC2)cc(Br)c1O,–,–,11.7,–,–,–,–
COc1ccc(/C=C/C(=O)Oc2ccc(/C=N/NC(=O)c3ccccc3)cc2)cc1OC,–,–,23.3,–,–,–,21.5
CCN1CCCC1CNC(=O)Cn1nc(C)n2c(cc3cc(F)ccc32)c1=O (stereo not given),–,–,–,–,–,·,·
COc1cc(NC(=O)c2cccc(F)c2)ccc1NC(=O)c1cc2ccccc2o1,–,–,12,–,–,–,–
CCN1CCN(Cc2ccc(NC(=O)c3ccc(C)c(NC(=O)C(=O)c4c[nH]c5ccccc45)c3)cc2C(F)(F)F)CC1,–,–,21.6,–,–,20.9,–
CC1C(=O)C(C)C(c2cc(Cl)ccc2O)NC1c1cc(Cl)ccc1O (stereo not given),–,–,–,–,–,·,·
COc1cc(NC(=O)c2oc3ccccc3c2C)ccc1NC(=O)c1ccco1,–,–,9.7,–,–,–,–
O=c1[nH]c(=S)[nH]c2nccnc12,–,–,–,–,·,·,·
COc1nc2c(C)cccc2cc1-c1noc(-c2ccco2)n1,–,–,14.4,–,–,–,–
Cc1nn(-c2ccccc2)c(N2CCCC2)c1/C=N/NC(=O)c1cc(-c2ccccc2)nc2ccccc12,–,–,–,–,–,·,·
O=C(Nc1ccncc1NC(=O)c1cccc([N+](=O)[O-])c1)c1cccc([N+](=O)[O-])c1,–,–,–,–,–,·,·
Cc1ccc(N2CC(O)(c3cccs3)[N+]3=C2CCCC3)cc1 (stereo not given),–,–,–,–,–,·,·

# High-throughput results (PubChem)
